Results of several laboratories.
Target: Receptor-interacting serine/threonine-protein kinase 2 (RIPK2, Homo sapiens, UniProt O43353)

The remaining signal of `O=c1[nH]c2ccccc2n1C1CCN(Cc2ccc(-c3[nH]c4cc5ncnc5cc4nc3-c3ccccc3)cc2)CC1` is reported as 89.2% (cell-free assay; 0.5 µM).
The remaining binding of `COc1ncccc1-c1cnn2ccc(N3CCN(C(=O)OC(C)C)CC3)nc12` is reported as 51% (binding, competition with immobilised ligand; 1 µM).
`Cn1cc(-c2cc(F)cc(N3CCn4c(cc5c4CCCC5)C3=O)c2CO)cc(Nc2ccc(N3CCN(C4COC4)CC3)cn2)c1=O` gave an inhibition of -5% (enzyme activity, inhibitor; 0.1 µM).
For `N#CC1(c2ccccn2)CCN(Cc2cc(C(=O)O)c(=O)n3ccccc23)CC1`, the remaining binding was 92% (cell-free assay, competition with immobilised ligand; 1 µM).
The remaining binding of `Nc1ncc(-c2nc(N3CCOCC3)nc(N3CCOCC3)n2)c(C(F)F)n1` is reported as 100% (binding, competition with immobilised ligand; 10 µM).
For `CC(C)(C)c1cc(C=C(C#N)C#N)cc(Br)c1O`, the remaining activity was 32.8% (enzyme activity, inhibitor; 0.5 µM).
`Cc1nn(C)cc1-c1nc2c(N3CCN(Cc4ccc(Cl)cc4)CC3)c(Cl)cnc2[nH]1` gave a remaining binding of 100% (binding, competition with immobilised ligand; 1 µM).
`Cn1cc(-c2cccc(N3CCc4c(sc5c4CC(C)(C)C5)C3=O)c2CO)cc(Nc2ccncn2)c1=O` gave an inhibition of 1% (enzyme activity, inhibitor; 1 µM).
`Cn1cncc1[C@@](O)(COc1ccc(C#N)cc1-c1ccc(OC(F)(F)F)cc1)c1ccc(C#N)cc1` has a remaining binding of 100% (cell-free assay, competition with immobilised ligand; 1 µM).
